The values below come from BindingDB's records for doi:10.1016/j.bmcl.2005.09.030 (Institut Henri Beaufour, 2005).

SMILES strings stand for the structures.

This experiment has as its target T1, M-phase inducer phosphatase 3 (Homo sapiens, UniProt P30307).
T1 sequence (P30307 whole entry): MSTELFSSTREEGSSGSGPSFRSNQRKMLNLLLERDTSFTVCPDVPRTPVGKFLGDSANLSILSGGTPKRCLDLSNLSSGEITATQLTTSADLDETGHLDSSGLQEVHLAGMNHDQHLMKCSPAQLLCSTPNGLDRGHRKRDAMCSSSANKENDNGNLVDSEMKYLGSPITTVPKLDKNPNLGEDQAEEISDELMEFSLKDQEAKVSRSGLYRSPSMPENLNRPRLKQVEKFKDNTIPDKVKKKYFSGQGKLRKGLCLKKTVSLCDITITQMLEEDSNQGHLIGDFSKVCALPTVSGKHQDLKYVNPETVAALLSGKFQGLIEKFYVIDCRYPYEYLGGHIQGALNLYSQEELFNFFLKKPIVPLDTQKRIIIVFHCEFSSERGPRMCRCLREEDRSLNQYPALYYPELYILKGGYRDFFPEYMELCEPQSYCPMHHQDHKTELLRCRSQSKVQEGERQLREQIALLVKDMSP
The experiment can be described thus: Inhibitory activity against recombinant CDC25C. Summed up:
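Recombinant maltose binding protein (MBP)-CDC25C fusion enzyme, with 3-O-methylfluorescein phosphate (OMFP) as substrate. IC50 given as mean ± SEM from at least two, usually three, independent experiments.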
As to `CN(C)CC=Nc1cc(O)c2nc(-c3ccccc3)oc2c1O` [6-(2-(dimethylamino)ethylamino)-2-phenylbenzo[d]oxazole-4,7-dione], the IC50 stood at 230 nM. Turning to `CCc1nc2c(O)cc(N=CCN(C)C)c(O)c2[nH]1` [5-(2-(dimethylamino)ethylamino)-2-ethyl-1H-benzo[d]imidazole-4,7-dione], the IC50 came out at 12000 nM.

Consider `CN(C)CC=Nc1cc(O)c2oc(-c3ccccc3)nc2c1O` [5-(2-(dimethylamino)ethylamino)-2-phenylbenzo[d]oxazole-4,7-dione], for which the IC50 is 230 nM. Regarding `CCc1nc2c(O)cc(N=CCN(C)C)c(O)c2o1` [6-(2-(dimethylamino)ethylamino)-2-ethylbenzo[d]oxazole-4,7-dione], the IC50 amounted to 130 nM. Take `CN(C)CC=Nc1cc(O)c2nn(-c3ccccc3)cc2c1O` [5-(2-(dimethylamino)ethylamino)-2-phenyl-2H-indazole-4,7-dione]: the IC50 was 12000 nM.

In the case of `CN(C)CC=Nc1cc(O)c2cn(-c3ccccc3)nc2c1O` [6-(2-(dimethylamino)ethylamino)-2-phenyl-2H-indazole-4,7-dione], the IC50 worked out at 12000 nM. For the compound `CCc1nc2c(O)c(N=CCN(C)C)cc(O)c2o1` [5-(2-(dimethylamino)ethylamino)-2-ethylbenzo[d]oxazole-4,7-dione], the IC50 is 130 nM.
